Measured values taken from ChEMBL document CHEMBL1157406, “Cytotoxic metabolites from the fungal endophyte Alternaria sp. and their subsequent detection in its host plant Polygonum senegalense” (J Nat Prod, 2008).
pIC50: −log10 of the molar value.

Experiments:
[1] = target: Vascular endothelial growth factor receptor 2 (Homo sapiens, UniProt P35968); assay: Inhibition of recombinant VEGFR2 phosphorylation in human HUE cells; format: cell-based
How it was run: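 Human endothelial HUE cells pretreated 90 min with 10 µM staurosporine, compound 90 min at 37 °C, then VEGF165 7 min. Lysates captured on antibody-coated plates; VEGF-R2 autophosphorylation detected with antiphosphotyrosine PY99.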

[2] = target: Aurora kinase B (Homo sapiens, UniProt Q96GD4); assay: Inhibition of recombinant Aurora B phosphorylation in human HT29 cells; format: cell-based, HT-29
Sequence of Aurora kinase B (Q96GD4 whole entry): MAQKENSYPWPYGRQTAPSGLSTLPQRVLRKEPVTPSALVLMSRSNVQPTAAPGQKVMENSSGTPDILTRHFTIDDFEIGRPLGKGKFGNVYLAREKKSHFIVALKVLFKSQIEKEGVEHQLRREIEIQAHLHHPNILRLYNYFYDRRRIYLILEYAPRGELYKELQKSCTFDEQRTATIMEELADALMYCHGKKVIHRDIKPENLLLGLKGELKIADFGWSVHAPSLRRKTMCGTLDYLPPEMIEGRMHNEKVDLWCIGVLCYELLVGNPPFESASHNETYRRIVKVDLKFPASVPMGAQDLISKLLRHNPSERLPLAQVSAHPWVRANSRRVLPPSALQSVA
How it was run: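 HT29 cells pretreated 90 min with 10 µM staurosporine, then compound 90 min at 37 °C, then calyculin A 30 min. Lysates captured on antibody-coated plates; phospho-histone H3 detected with anti-P-His H3 as the Aurora B read-out.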

[3] = target: Insulin-like growth factor 1 receptor (Homo sapiens, UniProt P08069); assay: Inhibition of recombinant IGF1R phosphorylation transfected in mouse embryonic fibroblast
Sequence of Insulin-like growth factor 1 receptor (P08069 31-736 limits assumed): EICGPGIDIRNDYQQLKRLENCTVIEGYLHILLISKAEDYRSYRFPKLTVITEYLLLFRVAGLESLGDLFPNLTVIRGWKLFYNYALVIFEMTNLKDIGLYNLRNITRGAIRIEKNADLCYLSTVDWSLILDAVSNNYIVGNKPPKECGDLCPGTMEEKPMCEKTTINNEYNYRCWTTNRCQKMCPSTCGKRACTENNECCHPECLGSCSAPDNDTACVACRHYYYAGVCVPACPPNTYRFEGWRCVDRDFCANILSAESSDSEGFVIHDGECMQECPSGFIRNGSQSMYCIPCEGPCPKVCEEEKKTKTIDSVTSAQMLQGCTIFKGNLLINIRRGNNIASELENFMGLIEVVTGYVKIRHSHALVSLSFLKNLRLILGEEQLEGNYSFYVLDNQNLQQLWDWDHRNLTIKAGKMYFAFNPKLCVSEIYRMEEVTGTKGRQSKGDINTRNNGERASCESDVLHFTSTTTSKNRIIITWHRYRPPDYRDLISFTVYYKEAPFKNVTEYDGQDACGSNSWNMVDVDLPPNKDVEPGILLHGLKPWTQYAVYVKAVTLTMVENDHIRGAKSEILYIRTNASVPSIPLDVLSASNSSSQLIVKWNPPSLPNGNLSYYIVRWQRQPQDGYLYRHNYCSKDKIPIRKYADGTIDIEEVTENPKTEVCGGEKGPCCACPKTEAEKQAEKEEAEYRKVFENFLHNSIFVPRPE
Sequence of Insulin-like growth factor 1 receptor (P08069 741-1367 limits assumed): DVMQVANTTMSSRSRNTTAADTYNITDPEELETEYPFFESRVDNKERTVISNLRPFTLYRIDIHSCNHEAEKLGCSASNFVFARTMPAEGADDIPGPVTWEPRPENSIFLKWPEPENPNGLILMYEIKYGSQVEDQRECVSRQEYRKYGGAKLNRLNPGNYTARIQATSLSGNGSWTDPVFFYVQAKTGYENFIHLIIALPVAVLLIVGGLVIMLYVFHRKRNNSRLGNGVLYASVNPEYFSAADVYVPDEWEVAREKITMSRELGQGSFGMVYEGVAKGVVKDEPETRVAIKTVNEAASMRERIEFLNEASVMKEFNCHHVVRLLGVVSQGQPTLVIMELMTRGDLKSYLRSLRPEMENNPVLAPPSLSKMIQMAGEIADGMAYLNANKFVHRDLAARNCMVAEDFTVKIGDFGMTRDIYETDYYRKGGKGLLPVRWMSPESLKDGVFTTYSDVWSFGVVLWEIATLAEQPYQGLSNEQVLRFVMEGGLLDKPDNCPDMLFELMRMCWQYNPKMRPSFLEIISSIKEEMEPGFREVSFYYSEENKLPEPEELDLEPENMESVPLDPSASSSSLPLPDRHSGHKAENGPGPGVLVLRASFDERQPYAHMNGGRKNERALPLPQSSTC
How it was run: (§1)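 Mouse embryonic fibroblasts stably transfected with FLT3 or IGF1-R; 90 min pretreatment with 10 µM staurosporine, compound 90 min at 37 °C. Stimulation with FLT3-ligand 5 min (FLT3) or IGF1 3 min (IGF1-R). Lysates captured on antibody-coated plates; autophosphorylation detected with antiphosphotyrosine PY99.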

[4] = target: T1, Receptor-type tyrosine-protein kinase FLT3 (Homo sapiens, UniProt P36888); assay: Inhibition of recombinant FLT3 phosphorylation transfected in mouse embryonic fibroblast; how it was run: as §1
T1 sequence (P36888 whole entry): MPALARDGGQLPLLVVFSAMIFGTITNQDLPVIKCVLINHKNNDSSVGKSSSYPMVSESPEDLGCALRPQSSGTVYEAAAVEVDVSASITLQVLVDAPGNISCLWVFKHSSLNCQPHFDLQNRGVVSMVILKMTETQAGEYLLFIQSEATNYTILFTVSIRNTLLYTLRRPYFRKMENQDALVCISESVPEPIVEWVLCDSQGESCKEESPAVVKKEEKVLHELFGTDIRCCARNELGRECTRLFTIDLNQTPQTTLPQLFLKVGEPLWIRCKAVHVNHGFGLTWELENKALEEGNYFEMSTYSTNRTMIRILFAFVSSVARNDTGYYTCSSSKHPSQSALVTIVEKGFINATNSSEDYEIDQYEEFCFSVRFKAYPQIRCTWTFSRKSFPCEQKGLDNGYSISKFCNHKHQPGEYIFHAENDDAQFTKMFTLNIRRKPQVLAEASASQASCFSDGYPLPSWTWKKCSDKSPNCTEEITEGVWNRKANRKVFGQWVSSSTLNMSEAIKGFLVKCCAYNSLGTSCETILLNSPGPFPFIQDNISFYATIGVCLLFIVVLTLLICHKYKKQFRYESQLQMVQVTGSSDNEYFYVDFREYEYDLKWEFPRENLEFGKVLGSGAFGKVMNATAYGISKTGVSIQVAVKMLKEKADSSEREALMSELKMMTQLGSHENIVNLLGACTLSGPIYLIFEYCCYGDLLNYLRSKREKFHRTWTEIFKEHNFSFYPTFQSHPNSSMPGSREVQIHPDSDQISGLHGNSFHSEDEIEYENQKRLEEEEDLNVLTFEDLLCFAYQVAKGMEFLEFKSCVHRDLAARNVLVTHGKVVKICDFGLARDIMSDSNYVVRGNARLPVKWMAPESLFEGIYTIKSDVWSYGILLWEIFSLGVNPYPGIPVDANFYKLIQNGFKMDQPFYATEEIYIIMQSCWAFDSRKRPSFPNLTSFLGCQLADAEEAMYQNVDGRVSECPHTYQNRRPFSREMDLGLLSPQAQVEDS

Measured: pIC50

Sequence of Vascular endothelial growth factor receptor 2 (P35968 whole entry): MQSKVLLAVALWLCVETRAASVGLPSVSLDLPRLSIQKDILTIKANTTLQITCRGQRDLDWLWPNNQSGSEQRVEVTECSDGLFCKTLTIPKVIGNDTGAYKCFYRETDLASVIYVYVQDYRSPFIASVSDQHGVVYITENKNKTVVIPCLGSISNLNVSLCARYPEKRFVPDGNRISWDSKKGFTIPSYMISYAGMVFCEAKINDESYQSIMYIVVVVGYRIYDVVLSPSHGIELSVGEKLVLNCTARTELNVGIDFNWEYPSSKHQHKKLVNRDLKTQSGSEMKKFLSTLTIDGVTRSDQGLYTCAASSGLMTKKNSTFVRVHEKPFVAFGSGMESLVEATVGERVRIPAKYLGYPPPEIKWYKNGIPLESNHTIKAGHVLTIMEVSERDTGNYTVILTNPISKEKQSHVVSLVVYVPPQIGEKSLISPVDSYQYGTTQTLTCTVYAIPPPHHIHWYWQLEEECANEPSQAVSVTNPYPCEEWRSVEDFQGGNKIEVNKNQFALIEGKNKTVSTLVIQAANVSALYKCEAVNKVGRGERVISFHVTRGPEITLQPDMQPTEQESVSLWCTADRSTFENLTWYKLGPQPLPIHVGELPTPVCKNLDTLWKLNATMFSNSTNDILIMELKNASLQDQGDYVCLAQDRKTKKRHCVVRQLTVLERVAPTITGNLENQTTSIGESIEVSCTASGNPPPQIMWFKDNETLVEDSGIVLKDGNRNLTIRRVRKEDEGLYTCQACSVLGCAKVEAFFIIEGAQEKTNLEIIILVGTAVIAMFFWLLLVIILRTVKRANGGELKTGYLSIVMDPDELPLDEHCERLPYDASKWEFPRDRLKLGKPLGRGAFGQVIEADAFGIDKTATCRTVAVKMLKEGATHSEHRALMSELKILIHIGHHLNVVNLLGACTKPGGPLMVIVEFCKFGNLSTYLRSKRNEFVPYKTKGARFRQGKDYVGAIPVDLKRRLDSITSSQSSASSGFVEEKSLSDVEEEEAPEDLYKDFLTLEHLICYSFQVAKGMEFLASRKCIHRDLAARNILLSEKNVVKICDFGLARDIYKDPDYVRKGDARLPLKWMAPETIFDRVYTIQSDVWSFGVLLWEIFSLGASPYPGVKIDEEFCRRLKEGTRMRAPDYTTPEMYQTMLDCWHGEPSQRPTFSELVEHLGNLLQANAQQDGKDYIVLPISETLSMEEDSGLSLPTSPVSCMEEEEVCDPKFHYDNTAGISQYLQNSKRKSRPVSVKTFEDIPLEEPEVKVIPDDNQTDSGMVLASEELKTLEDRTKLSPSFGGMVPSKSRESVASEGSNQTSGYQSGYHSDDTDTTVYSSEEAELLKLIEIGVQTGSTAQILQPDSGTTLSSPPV

Cc1cc(O)cc2oc(=O)c3c(O)cc(O)cc3c12 [ALTERNARIOL]
5.41: all assays above
